In brackets after ≈: the same amount, converted by molar mass. Activity calls are given as the source filed them. The rule behind the calls is not given here.
Columns and labels:
[1] = target: Neuronal acetylcholine receptor subunit alpha-7 (Rattus norvegicus) (UniProt Q05941); test: Positive allosteric modulatory activity at rat alpha7 nAChR expressed in GH4C1 cells assessed as AUC of potentiation of acetylcholine response at 3 uM at -70 mV holding potential preincubated for 30 secs followed by co-application with acetylcholine by manual patch clamp assay relative to potentiation of current response; format: cell-based
Neuronal acetylcholine receptor subunit alpha-7 (Rattus norvegicus), sequence (Q05941 whole entry): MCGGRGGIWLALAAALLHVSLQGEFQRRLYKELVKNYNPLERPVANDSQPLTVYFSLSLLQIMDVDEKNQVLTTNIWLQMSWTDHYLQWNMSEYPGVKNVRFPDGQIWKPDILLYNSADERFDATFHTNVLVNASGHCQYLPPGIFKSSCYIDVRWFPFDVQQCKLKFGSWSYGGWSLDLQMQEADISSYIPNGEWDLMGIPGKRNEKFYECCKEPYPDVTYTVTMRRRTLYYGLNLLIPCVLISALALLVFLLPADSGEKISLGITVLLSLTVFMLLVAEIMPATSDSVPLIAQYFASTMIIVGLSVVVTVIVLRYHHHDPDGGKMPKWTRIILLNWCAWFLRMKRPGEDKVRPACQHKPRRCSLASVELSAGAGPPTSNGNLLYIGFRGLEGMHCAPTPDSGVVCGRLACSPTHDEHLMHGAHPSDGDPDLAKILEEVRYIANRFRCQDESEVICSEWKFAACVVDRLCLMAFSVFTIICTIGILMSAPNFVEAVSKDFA
Summary of the method: (§1)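 Conventional manual patch-clamp with a fast-application system on stable GH4C1 cells expressing rat α7 nAChR; currents evoked by acetylcholine with and without test compound; peak-current change relative to acetylcholine alone gives potentiation (P₃ at 3 μM; concentration–response for EC₅₀ and Pmax).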

Mus musculus [2] = test: Reversal of scopolamine-induced memory impairment in mouse assessed as increase in spontaneous alteration at 3 to 30 mg/kg, ip administered with compond and scopolamine at 60 mins snd 30 mins respectively prior to test by T-maze test; format: functional, organism-based
Summary of the method: (§2)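 Mouse T-maze continuous alternation task; reversal of scopolamine-induced loss of spontaneous alternation after ip or oral doses of 3 and 30 mg/kg; significant doses reported.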

[3] = target: Neuronal acetylcholine receptor subunit alpha-7 (Rattus norvegicus) (UniProt Q05941); test: Positive allosteric modulatory activity at rat alpha7 nAChR expressed in GH4C1 cells assessed as potentiation of acetylcholine response at 3 uM at -70 mV holding potential preincubated for 30 secs followed by co-application with acetylcholine by manual patch clamp assay; format: cell-based; summary of the method: as §1
[4] = Lipophilicity, log D of the compound at pH 7.4; format: physicochemical; conditions: buffer
[5] = target: Neuronal acetylcholine receptor subunit alpha-7 (Rattus norvegicus) (UniProt Q05941); test: Positive allosteric modulator activity at rat alpha7 nAChR expressed in GH4C1 cells assessed as potentiation of acetylcholine response at 3 uM at -70 mV holding potential preincubated for 30 secs followed by co-application with acetylcholine by automated patch clamp assay; format: cell-based
Summary of the method: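 Automated planar patch clamp on stable GH4C1 (rat) cell lines expressing rat α7 nAChR; test compound at 3 μM with an EC₂₀ acetylcholine challenge; percent change in peak current versus acetylcholine alone taken as P₃.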

[6] = Solubility of the compound at pH 6.5; format: physicochemical; conditions: buffer
Mus musculus [7] = test: Reversal of scopolamine-induced memory impairment in mouse assessed as increase in spontaneous alteration at 0.3 mg/kg, po administered with compond and scopolamine at 60 mins and 30 mins respectively prior to test by T-maze test; format: functional
Summary of the method: (§3)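 Mouse T-maze continuous alternation task with scopolamine-induced impairment of spontaneous alternation; compound given orally in saline-based vehicle with 25% Cremophor ELP over 0.003–10.0 mg/kg; group means compared by one-way ANOVA then Fisher's PLSD, p < 0.05 significant.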

[8] = Dose normalized AUC (0 to infinity) in Sprague-Dawley rat at 4 mg/kg administered as single IV bolus dose; format: ADME, organism-based; conditions: in vivo
Summary of the method: (§4)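 Single IV bolus of 4.0 mg/kg in male Sprague–Dawley rats; dosing solution 1.1 mg/mL in saline-based vehicle with 0.1 M hydroxypropyl-β-cyclodextrin and 10% (v/v) DMSO; plasma pharmacokinetic parameters derived.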

[9] = Stability in mouse liver microsomes assessed as hepatic extraction ratio at 1 uM measured for 45 mins by LC-MS/MS analysis; format: ADME, Microsome; conditions: read-out: ERH
Mus musculus [10] = test: Reversal of scopolamine-induced memory impairment in mouse assessed as increase in spontaneous alteration at 0.003 mg/kg, po administered with compond and scopolamine at 60 mins and 30 mins respectively prior to test by T-maze test; format: functional; summary of the method: as §3
[11] = Volume of distribution at steady state in Sprague-Dawley rat at 4 mg/kg administered as single IV bolus dose; format: ADME, organism-based; conditions: in vivo, read-out: Vdss; summary of the method: as §4
Mus musculus [12] = test: Reversal of scopolamine-induced memory impairment in mouse assessed as increase in spontaneous alteration at 1 mg/kg, po administered with compond and scopolamine at 60 mins and 30 mins respectively prior to test by T-maze test; format: functional; conditions: read-out: INH; summary of the method: as §3
[13] = target: Neuronal acetylcholine receptor subunit alpha-7 (Rattus norvegicus) (UniProt Q05941); test: Positive allosteric modulatory activity at rat alpha7 nAChR expressed in GH4C1 cells assessed as AUC of potentiation of acetylcholine response at 3 uM at -70 mV holding potential preincubated for 30 secs followed by co-application with acetylcholine by automated patch clamp assay relative to potentiation of current response; format: cell-based
[14] = Oral bioavailability in Sprague-Dawley rat; format: ADME, organism-based; conditions: in vivo
Mus musculus [15] = test: Reversal of scopolamine-induced memory impairment in mouse assessed as increase in spontaneous alteration at 3 mg/kg, po administered with compond and scopolamine at 60 mins and 30 mins respectively prior to test by T-maze test; format: functional; conditions: read-out: INH; summary of the method: as §3
[16] = target: Neuronal acetylcholine receptor subunit alpha-7 (Rattus norvegicus, UniProt Q05941); test: (§5) Positive allosteric modulatory activity at rat alpha7 nAChR expressed in GH4C1 cells assessed as potentiation of acetylcholine response at -70 mV holding potential preincubated for 30 secs followed by co-application with acetylcholine by manual patch clamp assay; format: cell-based; summary of the method: as §1
Neuronal acetylcholine receptor subunit alpha-7, sequence (Q05941 whole entry): as above

[17] = Solubility of the compound at pH 2; format: physicochemical; conditions: buffer
[18] = Plasma clearance in Sprague-Dawley rat at 4 mg/kg administered as single IV bolus dose; format: ADME, organism-based; summary of the method: as §4
Mus musculus [19] = test: Reversal of scopolamine-induced memory impairment in mouse assessed as increase in spontaneous alteration at 0.03 mg/kg, po administered with compond and scopolamine at 60 mins and 30 mins respectively prior to test by T-maze test; format: functional; summary of the method: as §3
[20] = Half life in Sprague-Dawley rat plasma at 4 mg/kg administered as single IV bolus dose; format: ADME, organism-based; summary of the method: as §4
[21] = Stability in human liver microsomes assessed as hepatic extraction ratio at 1 uM measured for 45 mins by LC-MS/MS analysis; format: ADME, Microsome; conditions: read-out: ERH
[22] = target: Neuronal acetylcholine receptor subunit alpha-7 (Rattus norvegicus) (UniProt Q05941); test: Positive allosteric modulatory activity at rat alpha7 nAChR expressed in GH4C1 cells assessed as AUC of potentiation of peak current at -70 mV holding potential preincubated for 30 secs followed by co-application with acetylcholine by manual patch clamp assay relative to peak current potentiation; format: cell-based; summary of the method: as §1
[23] = target: Neuronal acetylcholine receptor subunit alpha-7 (Rattus norvegicus) (UniProt Q05941); test: Positive allosteric modulatory activity at rat alpha7 nAChR expressed in GH4C1 cells assessed as potentiation of peak current at -70 mV holding potential preincubated for 30 secs followed by co-application with acetylcholine by manual patch clamp assay relative to acetylcholine-induced peak current; format: cell-based; summary of the method: as §1
[24] = Apparent permeability in human Caco2 cells; format: ADME, cell-based; conditions: Caco-2
Mus musculus [25] = test: Reversal of scopolamine-induced memory impairment in mouse assessed as percentage of increase in spontaneous alteration at 10 mg/kg, po administered with compond and scopolamine at 60 mins snd 30 mins respectively prior to test by T-maze test; format: functional; conditions: read-out: INH; summary of the method: as §3
Mus musculus [26] = test: Reversal of scopolamine-induced memory impairment in mouse assessed as spontaneous alteration at 3 to 30 mg/kg, po administered with compond and scopolamine at 60 mins and 30 mins respectively prior to test by T-maze test; format: functional, organism-based; summary of the method: as §2
Cytochrome P450 2C9 = Cytochrome P450 2C9 (Homo sapiens, UniProt P11712); test: Inhibition of CYP2C9 (unknown origin); format: ADME
Cytochrome P450 2C9, sequence (P11712 whole entry): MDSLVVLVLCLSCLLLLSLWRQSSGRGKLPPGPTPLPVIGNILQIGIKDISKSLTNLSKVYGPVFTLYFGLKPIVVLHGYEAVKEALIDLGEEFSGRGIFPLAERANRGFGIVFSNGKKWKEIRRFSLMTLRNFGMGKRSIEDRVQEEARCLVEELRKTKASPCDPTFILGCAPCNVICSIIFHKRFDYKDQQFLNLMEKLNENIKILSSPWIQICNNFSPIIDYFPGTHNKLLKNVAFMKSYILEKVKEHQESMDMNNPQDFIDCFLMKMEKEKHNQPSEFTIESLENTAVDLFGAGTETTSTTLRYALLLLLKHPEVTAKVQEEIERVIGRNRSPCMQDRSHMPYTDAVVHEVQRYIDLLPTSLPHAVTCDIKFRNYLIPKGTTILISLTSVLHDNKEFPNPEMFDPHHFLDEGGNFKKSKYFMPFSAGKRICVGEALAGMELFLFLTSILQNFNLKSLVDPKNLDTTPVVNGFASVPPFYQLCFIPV

Cytochrome P450 2C19 = Cytochrome P450 2C19 (Homo sapiens, UniProt P33261); test: Inhibition of CYP2C19 (unknown origin); format: ADME
Cytochrome P450 2C19, sequence (P33261 whole entry): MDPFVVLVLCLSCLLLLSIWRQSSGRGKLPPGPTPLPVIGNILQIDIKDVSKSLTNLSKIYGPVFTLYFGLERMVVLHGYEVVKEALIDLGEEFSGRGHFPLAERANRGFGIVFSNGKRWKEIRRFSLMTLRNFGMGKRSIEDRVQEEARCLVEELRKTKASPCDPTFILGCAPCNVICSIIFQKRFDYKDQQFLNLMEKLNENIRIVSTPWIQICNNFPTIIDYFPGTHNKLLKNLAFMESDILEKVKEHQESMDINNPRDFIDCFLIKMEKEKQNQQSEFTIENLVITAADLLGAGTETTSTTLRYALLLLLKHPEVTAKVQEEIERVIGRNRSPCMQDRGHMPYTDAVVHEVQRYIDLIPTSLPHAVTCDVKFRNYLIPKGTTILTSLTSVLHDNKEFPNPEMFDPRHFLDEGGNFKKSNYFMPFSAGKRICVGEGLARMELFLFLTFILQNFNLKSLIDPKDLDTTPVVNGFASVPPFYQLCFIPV

[27] = target: Neuronal acetylcholine receptor subunit alpha-7 (Rattus norvegicus) (UniProt Q05941); test: Agonist activity at rat alpha7 nAChR expressed in GH4C1 cells assessed as current response at 3 uM at -70 mV holding potential by manual patch clamp assay; format: cell-based
Summary of the method: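 Manual patch clamp with fast application on stable GH4C1 cells expressing α7 nAChR; test compound applied without acetylcholine to look for evoked currents.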

[28] = target: Neuronal acetylcholine receptor subunit alpha-7 (Rattus norvegicus) (UniProt Q05941); test: as §5; format: cell-based; summary of the method: as §1

| logD [4] | Activity [5] [%] | solubility [6] [µg/mL] | hepatic extraction ratio at 0.75 h, 1 µM [9] | EC50 [16] [nM] | hepatic extraction ratio at 0.75 h, 1 µM [21] | Emax [23] [%] | SMILES | percent reversal of scopolamine-induced memory impairment (increase in spontaneous alternation) at 1 mg/kg (Mus musculus [12]) [%] | percent reversal of scopolamine-induced memory impairment at 3 mg/kg (Mus musculus [15]) [%] | percent increase in spontaneous alternation at 10 mg/kg (Mus musculus [25]) [%] | inhibition (Mus musculus [26]) | other results |
| --- | --- | --- | --- | --- | --- | --- | --- | --- | --- | --- | --- | --- |
|  | 460 |  |  |  |  |  | Cc1ccc(F)cc1NC[C@@H]1[C@@H](c2ccc(S(N)(=O)=O)cc2)C1(C)C | -9 | 0 | 10 |  |  |
|  | 8170 |  |  |  |  |  | CC1(C)[C@@H](CNc2ccc(F)cc2OC(F)F)[C@@H]1c1ccc(S(N)(=O)=O)cc1 | 46 | 16 | 51 |  |  |
|  | 2860 |  |  |  |  |  | CC1(C)[C@@H](CNc2ccc(F)cc2C(F)(F)F)[C@@H]1c1ccc(S(N)(=O)=O)cc1 | 40 | 39 | 79 |  |  |
|  | 11800 |  | 0.71 | 63 | 0.59 | 1630 | COc1ccc(Cl)cc1NC[C@H]1[C@H](c2ccc(S(N)(=O)=O)cc2)C1(C)C |  | 90 |  |  | inhibition in vivo at 0.3 mg/kg (Mus musculus [7]): 65%; AUC/dose [8]: 1 µM·h/mg; inhibition in vivo at 0.003 mg/kg (Mus musculus [10]): -3%; Vd [11]: 5.1 L/kg; Ratio [13]: 57; bioavailability [14]: 77%; clearance [18]: 43 mL/min/kg; inhibition in vivo at 0.03 mg/kg (Mus musculus [19]): 11%; half-life [20]: 3.9 h; Ratio [22]: 25; Papp [24]: 14 ×10⁻⁶ cm/s |
|  | 7900 | > 100 | 0.82 | 25 | 0.64 | 650 | COc1ccc(Cl)cc1NCC1C(c2ccc(S(N)(=O)=O)cc2)C1(C)C (racemic) |  |  |  | Active | IC50 (Cytochrome P450 2C9): > 10000 nM; IC50 (Cytochrome P450 2C19): > 10000 nM; inhibition [27]: inactive; Activity [28]: Dose-dependent effect; solubility [17]: 1.6 to 3.1 µg/mL (≈ 4.05 to 7.85 µM) |

Continued, compound first:

| SMILES | logD [4] | Activity [5] [%] | solubility [6] [µg/mL] | hepatic extraction ratio at 0.75 h, 1 µM [9] | EC50 [16] [nM] | hepatic extraction ratio at 0.75 h, 1 µM [21] | Emax [23] [%] | percent reversal of scopolamine-induced memory impairment (increase in spontaneous alternation) at 1 mg/kg (Mus musculus [12]) [%] | percent reversal of scopolamine-induced memory impairment at 3 mg/kg (Mus musculus [15]) [%] | percent increase in spontaneous alternation at 10 mg/kg (Mus musculus [25]) [%] | inhibition (Mus musculus [26]) | other results |
| --- | --- | --- | --- | --- | --- | --- | --- | --- | --- | --- | --- | --- |
| COc1ccc(Cl)cc1NC(=O)C1C(c2ccc(S(N)(=O)=O)cc2)C1(C)C (racemic) | 3.7 | 660 | 3.1 to 6.3 (≈ 7.58 to 15.4 µM) |  |  |  |  |  |  |  |  | Ratio [1]: 5.6; inhibition (Mus musculus [2]): Active; Activity [3]: 420% |
| COc1ccc(Cl)cc1NC[C@@H]1[C@@H](c2ccc(S(N)(=O)=O)cc2)C1(C)C | 4.2 | 1160 | 1.6 to 3.1 (≈ 4.05 to 7.85 µM) | 0.79 | 1900 | 0.84 | 1570 | 78 | 78 |  |  | inhibition in vivo at 0.3 mg/kg (Mus musculus [7]): 62%; AUC/dose [8]: 1.2 µM·h/mg; inhibition in vivo at 0.003 mg/kg (Mus musculus [10]): -9%; Vd [11]: 1.8 L/kg; Ratio [13]: 3.1; bioavailability [14]: 62%; solubility [17]: > 100 µg/mL; clearance [18]: 35 mL/min/kg; inhibition in vivo at 0.03 mg/kg (Mus musculus [19]): 51%; half-life [20]: 1.2 h; Ratio [22]: 1.7; Papp [24]: 11 ×10⁻⁶ cm/s |
| COc1ccc(Cl)cc1NC(=O)c1cccc(-c2ccc(S(N)(=O)=O)cc2)c1 |  | 410 |  |  |  |  |  |  |  |  | inactive |  |
| COc1ccc(Cl)cc1NC(=O)C1C(c2ccc(S(N)(=O)=O)cc2)C12CCCC2 (racemic) | 4.2 | 710 | 1.6 to 3.1 (≈ 3.68 to 7.13 µM) |  |  |  |  |  |  |  | inactive | Ratio [1]: 5.6; inhibition (Mus musculus [2]): Active; Activity [3]: 360% |

— ChEMBL document CHEMBL4364238, “Discovery of BNC375, a Potent, Selective, and Orally Available Type I Positive Allosteric Modulator of α7 nAChRs” (ACS Med Chem Lett, 2019)
